MrgX1 agonist: agonists of human MrgX1 receptor, primary screen, HEK293 cells, Fluo-4 calcium flux; Mas-related G-protein coupled receptor member X1 (Homo sapiens), Q96LB2; Fluo-4 calcium fluorescence, agonist mode; hits give high values; B-score at 10 µM; 0.44% of 310,000 active;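 active = calcium response B-score plate-corrected fluorescence ratio at least 3 library SD, with starting fluorescence B-score inside 5 SD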
Target sequence (Q96LB2 whole entry, looked up): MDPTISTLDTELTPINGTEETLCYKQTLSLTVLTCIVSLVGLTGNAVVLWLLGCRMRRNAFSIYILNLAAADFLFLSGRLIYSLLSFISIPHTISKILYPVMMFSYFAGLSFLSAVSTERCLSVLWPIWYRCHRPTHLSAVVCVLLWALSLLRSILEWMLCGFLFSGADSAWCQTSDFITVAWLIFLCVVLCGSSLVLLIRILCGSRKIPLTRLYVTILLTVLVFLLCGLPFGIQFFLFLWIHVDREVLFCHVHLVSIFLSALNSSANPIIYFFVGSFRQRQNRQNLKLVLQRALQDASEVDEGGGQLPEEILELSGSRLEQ
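Material: HEK293 cells stably expressing human MrgX1 receptor | Quantity: 15,000 cells per well | Times: Cells plated overnight, dye loaded 0.5 h 37 °C, 0.5 h room temperature | Measured by: Kinetic Fluo-4 NW fluorescence of intracellular calcium | Control set: Positive and negative controls per plate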
MrgX1 antag: antagonists of human MrgX1 receptor, primary screen, HEK293 cells, Fluo-4 calcium flux. 1.3% of 310,000 active. Mas-related G-protein coupled receptor member X1 (Homo sapiens), Q96LB2. B-score at 10 µM. BAM8-22 antagonism; hits give low values. AID 588676, 2011;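 active = calcium-response B-score plate-corrected more than 3 library SD below zero, starting fluorescence within 5 deviations, no agonist response on first addition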;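 note: peak minus trough fluorescence over baseline after final BAM8-22 challenge near maximal dose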
RGS4 block: RGS4 inhibitors, primary screen, cell-based, HEK293 M3R inducible RGS4, calcium flux; 0.45% of 310,000 active; B-score at 10 µM; Fluo-4 calcium flux; hits give high values; triggered by carbachol at its EC20;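 active = B-score, a plate-corrected calcium signal, over three deviations above library mean, with baseline fluorescence within five deviations of library mean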;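 note: RGS4 expression induced by doxycycline in cells with stable M3 receptor; B-score is computed from the integrated fluorescence ratio over baseline after carbachol; higher B-score means a larger calcium signal and so more RGS4 inhibition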
MrgX1 allo act: positive allosteric modulators of MrgX1, primary screen, HEK293 cells, Fluo-4 calcium flux. Mas-related G-protein coupled receptor member X1 (Homo sapiens), Q96LB2. FDSS; hits give high values. B-score at 10 µM. 0.63% of 310,000 active. AID 588675, 2011;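 active = plate-corrected calcium response at least 3 library SD above typical, normal starting fluorescence, not activating the receptor alone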;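 note: compound read alongside a low EC10 to EC30 dose of BAM8-22 agonist; peak minus trough fluorescence over baseline measured at the second addition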
RGS4 act: RGS4 potentiators or activators, primary screen, cell-based, HEK293 M3R inducible RGS4, calcium flux; B-score at 10 µM; carbachol calcium flux Fluo4; hits give low values; 0.92% of 310,000 active; AID 463111, 2010;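 active = B-score of the integrated calcium signal more than 4 SD below the library mean, with starting fluorescence not abnormally high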;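 note: negative B-score means reduced calcium response which marks RGS4 activation or potentiation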
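test system = HEK293 cells with stable M3R and inducible RGS4 | schedule = recording 10 s baseline at 1 Hz, 100 s post-agonist | technique = Fluo4-AM (2 µM) calcium-flux fluorescence, kinetic read | measure = Agonist-evoked peak-minus-minimum fluorescence over baseline, integrated ratio, B score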
* marks the source's active call; other numbers are inactive results; i = inactive; · = not tested or not shown. Shown are actives, neighbours in structure and some others; about 3.5% of the full set was active somewhere.

SMILES	MrgX1 agonist	MrgX1 antag	RGS4 block	MrgX1 allo act	RGS4 act
COc1ccc(/C=C2\C(=N)N3N=C(CC(=O)N4CCCCC4)SC3=NC2=O)cc1	38*	i	i	i	i
CN(C)c1ccc(CNC(=O)CCNS(=O)(=O)c2cc(Br)cnc2N)cc1	i	i	i	i	i
COc1ccc(-c2csc3ncnc(NCCCO)c23)cc1	32.6*	i	i	i	i
Cc1ccc(NS(=O)(=O)c2ccc(C(=O)N3CCC3)cc2)cc1	i	i	i	i	i
O=C(/C(N=Nc1cccc(C(F)(F)F)c1)=C(/O)c1cccs1)C(F)(F)F	i	i	i	i	-9.18*
Cn1cccc1CC(=O)N/N=C/c1ccc([N+](=O)[O-])cc1	i	i	i	7.65*	i
CCCCc1cc(=O)oc2cc(C)cc(OCC(=O)NC(Cc3ccc(Cl)cc3)C(=O)O)c12 (stereo not given)	i	i	i	i	-8.38*
O=C(CN1C(=O)C2C3CC(C(Br)C3Br)C2C1=O)N1CCOCC1 (stereo not given)	i	i	i	i	i
COc1ccc(C2=NOC(C(=O)NCCCN3CCOCC3)C2)cc1 (stereo not given)	i	-5.13*	i	i	i
COc1ccc(Cl)cc1NC(=O)CN(C)C(=O)Cc1ccc2c(c1)CCC2	i	i	i	i	i
Cc1cc(N2CCCC2)nc(N2C3CCC2CC(O)(c2ccc(F)cc2)C3)n1 (stereo not given)	i	i	i	7.98*	i
CCC1(C)Cc2ccccc2-c2nc(NN)[nH]c(=O)c21 (stereo not given)	i	i	i	i	i
COc1ccc(OC)c(NC(=O)COC(=O)CCCN2C(=O)c3ccccc3C2=O)c1	i	-9.04*	i	i	i
COc1ccc(C(C[N+](=O)[O-])c2c(C)cc3ccccn23)cc1 (stereo not given)	i	i	i	i	i
Cc1ccc(S(=O)(=O)Oc2ccccc2/C=C2/SC(=O)NC2=O)cc1	26.9*	i	i	i	i
N/C(=N\OC(=O)c1cccs1)C1(c2ccc(Cl)cc2Cl)CC1	i	i	i	13.7*	i
CCN(CCN(C)C)C(=O)c1ccc2c(c1NCCO)C(=O)c1ccccc1C2=O	i	i	i	i	i
Oc1ccc(N=C/C=C/c2ccc(Br)cc2)cc1-c1nc2ccccc2s1	i	i	6.23*	i	i
Cc1ccc(S(=O)(=O)N(C)c2ccc(C(=O)Nc3c(C)n(C)n(-c4ccccc4)c3=O)cc2)cc1	i	i	i	i	i
Cc1ccc(S(=O)(=O)NC2c3cccc4cccc(c34)C2Sc2n[nH]c(N)n2)cc1 (stereo not given)	i	i	i	i	i
Cc1c(C(=O)NCCC2=CCCCC2)oc2ccc(S(=O)(=O)N3CCC4(CC3)OCCO4)cc12	i	i	i	i	-8.02*
COc1ccc(OCC(=O)Nc2c(C(=O)N(CCN(C)C)Cc3ccco3)oc3ccccc23)cc1	i	-5.12*	i	i	i
CSc1nc(SCC(=O)NCc2ccco2)c2c3c(sc2n1)CN(C)CC3	i	i	i	i	i
Cc1ccc(-c2nc3ccc(Cl)cc3c(=O)n2O)cc1	36.9*	i	i	i	i
O=P(c1ccccc1)(c1ccccc1)c1cc(S(=O)(=O)O)ccc1O	i	i	i	i	i
c1ccc2c(c1)CCN(c1ncnc3c1[nH]c1ccccc13)C2	i	-8.16*	i	i	i
O=c1cc(-c2ccccc2)c2c(O)cc(O)cc2o1	29.5*	i	i	i	i
O=C(CNC(c1ccccc1)c1ccccc1)Nc1c(F)cccc1F	i	i	i	i	i
O=C(NCCC1CC1(Cl)Cl)Nc1ccccc1 (stereo not given)	i	i	i	i	i

Compound activity (PubChem BioAssay)
